In ChEMBL document CHEMBL2069210, “D-ring modified novel isosteviol derivatives: design, synthesis and cytotoxic activity evaluation” (Bioorg Med Chem Lett, 2012):

How the values were obtained:
Assay type in all cases: functional, cell-based
[1] = tested on: HCT-116; experiment: Antiproliferative activity against human HCT116 cells after 72 hrs by MTT assay; details: HCT-116, 72 h
Method in brief: (§1)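 Seeded at 5 × 10^3 cells/well and left 24 h. Medium then replaced with fresh medium holding compound over a range of concentrations, and cells incubated a further 72 h. 0.5 mg/mL MTT in PBS added for 4 h, formazan dissolved in DMSO, absorbance read at 562 nm. IC50 derived from percent inhibition across concentrations.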

[2] = tested on: PC-3; experiment: Antiproliferative activity against human PC3 cells after 72 hrs by MTT assay; details: PC-3, 72 h; method in brief: as §1
[3] = Antiproliferative activity against human EC9706 cells after 72 hrs by MTT assay; details: EC9706, 72 h; method in brief: as §1
[4] = Antiproliferative activity against human ECA109 cells after 72 hrs by MTT assay; details: ECa-109, 72 h; method in brief: as §1

IC50 [1]	IC50 [2]	SMILES	IC50 [3]	IC50 [4]
> 100 µM	> 100 µM	CCOC(=O)[C@]1(C)CCC[C@@]2(C)[C@@H]3CC[C@@]4(C)C[C@]3(CC[C@@H]21)C(=O)[C@H]4O	> 100 µM	> 100 µM
> 100 µM	> 100 µM	CCOC(=O)[C@]1(C)CCC[C@@]2(C)[C@@H]3CC[C@@]4(C)C[C@]3(CC[C@@H]21)C(Br)C4=O (some centres not stated)	> 100 µM	> 100 µM
> 100 µM	> 100 µM	CCOC(=O)[C@]1(C)CCC[C@@]2(C)[C@@H]3CC[C@@]4(C)C[C@]3(CC[C@@H]21)C(=O)OC4=O	> 100 µM	> 100 µM
> 100 µM	> 100 µM	CCOC(=O)[C@]1(C)CCC[C@@]2(C)[C@@H]3CC[C@@]4(C)C[C@]3(CC[C@@H]21)C(=O)[C@H]4N	97.2 µM	> 100 µM
20.1 µM	25.4 µM	CCOC(=O)[C@]1(C)CCC[C@@]2(C)[C@@H]3CC[C@@]4(C)C[C@]3(CC[C@@H]21)[C@@H](O)[C@H]4N	19.3 µM	41.3 µM
> 100 µM	> 100 µM	CCOC(=O)[C@]1(C)CCC[C@@]2(C)[C@@H]3CC[C@@]4(C)C[C@]3(CC[C@@H]21)C[C@H]4O	> 100 µM	> 100 µM
> 100 µM	> 100 µM	CCOC(=O)[C@]1(C)CCC[C@@]2(C)[C@@H]3CC[C@@]4(C)C[C@]3(CC[C@@H]21)C(=O)C4=O	> 100 µM	> 100 µM
> 100 µM	> 100 µM	CCOC(=O)[C@]1(C)CCC[C@@]2(C)[C@@H]3CC[C@@]4(C)C[C@]3(CC[C@@H]21)[C@H](C=O)[C@H]4O	24.4 µM	26.5 µM
> 100 µM	> 100 µM	CCOC(=O)[C@]1(C)CCC[C@@]2(C)[C@@H]3CC[C@@]4(C)C[C@]3(CC[C@@H]21)C(=O)/C4=N\O	> 100 µM	> 100 µM
> 100 µM	87.6 µM	CCOC(=O)[C@]1(C)CCC[C@@]2(C)[C@@H]3CC[C@@]4(C)C[C@]3(CC[C@@H]21)[C@@H](O)[C@H]4O	52.1 µM	90.3 µM
> 100 µM	> 100 µM	CCOC(=O)[C@]1(C)CCC[C@@]2(C)[C@@H]3CC[C@@]4(C)C[C@]3(CC[C@@H]21)[C@H](CO)[C@H]4O	91.6 µM	43.3 µM

More lines, now with the values behind:

SMILES	IC50 [1]	IC50 [2]	IC50 [3]	IC50 [4]
CCOC(=O)[C@]1(C)CCC[C@@]2(C)[C@@H]3CC[C@](C)(C#N)C[C@@]3(C=O)CC[C@@H]21	> 100 µM	> 100 µM	> 100 µM	> 100 µM
CCOC(=O)[C@]1(C)CCC[C@@]2(C)[C@@H]3CC[C@@]4(C)C[C@]3(CC[C@@H]21)[C@@H](CN)[C@@H]4O	12.2 µM	15.3 µM	4.01 µM	5.02 µM
CCOC(=O)[C@]1(C)CCC[C@@]2(C)[C@@H]3CC[C@@]4(C)C[C@]3(CC[C@@H]21)CC4=O	> 100 µM	> 100 µM	> 100 µM	> 100 µM
CCOC(=O)[C@]1(C)CCC[C@@]2(C)[C@@H]3CC[C@]4(C)C=C(C=O)[C@@]3(CC[C@@H]21)C4	> 100 µM	40.3 µM	> 100 µM	> 100 µM
CCOC(=O)[C@]1(C)CCC[C@@]2(C)[C@@H]3CC[C@@]4(C)C[C@]3(CC[C@@H]21)[C@@H](O)/C4=N\O	> 100 µM	> 100 µM	> 100 µM	> 100 µM
C[C@@]12CC[C@@H]3[C@@](CC[C@H]4[C@@]3(C)CCC[C@@]4(C)C(=O)O)(CC1=O)C2 [ISOSTEVIOL]	> 100 µM	> 100 µM	> 100 µM	> 100 µM
CCOC(=O)[C@]1(C)CCC[C@@]2(C)[C@@H]3CC[C@](C)(C(N)=O)C[C@@]3(C(=O)O)CC[C@@H]21	> 100 µM	> 100 µM	> 100 µM	> 100 µM
CCOC(=O)[C@]1(C)CCC[C@@]2(C)[C@@H]3CC[C@@]4(C)C[C@]3(CC[C@@H]21)[C@H](C=O)[C@H]4N1CCCC1	> 100 µM	> 100 µM	> 100 µM	30.3 µM
CCOC(=O)[C@]1(C)CCC[C@@]2(C)[C@@H]3CC[C@@]4(C)C[C@]3(CC[C@@H]21)[C@H](CNC(C)=O)[C@H]4O	> 100 µM	> 100 µM	21.2 µM	13.3 µM
CCOC(=O)[C@]1(C)CCC[C@@]2(C)[C@@H]3CC[C@@]4(C)C[C@]3(CC[C@@H]21)[C@@H](O)[C@H]4NC(=S)Nc1cccc2ccccc12	> 100 µM	> 100 µM	> 100 µM	90.9 µM
CCOC(=O)[C@]1(C)CCC[C@@]2(C)[C@@H]3CC[C@@]4(C)C[C@]3(CC[C@@H]21)[C@H](/C=N/O)[C@H]4O	> 100 µM	> 100 µM	56.6 µM	17.9 µM
CCOC(=O)[C@]1(C)CCC[C@@]2(C)[C@@H]3CC[C@@]4(C)C[C@]3(CC[C@@H]21)[C@@H](O)[C@H]4NC(=S)Nc1ccccc1	> 100 µM	> 100 µM	> 100 µM	72.3 µM
CCOC(=O)[C@]1(C)CCC[C@@]2(C)[C@@H]3CC[C@@]4(C)C[C@]3(CC[C@@H]21)C(=O)[C@H]4NC(=S)Nc1ccccc1	> 100 µM	> 100 µM	> 100 µM	> 100 µM
C[C@]12CC[C@H]3[C@]4(C)CCC[C@@](C)(CO)[C@H]4CC[C@@]3(C1)[C@@H](O)/C2=N\O	> 100 µM	> 100 µM	> 100 µM	> 100 µM
CCOC(=O)[C@]1(C)CCC[C@@]2(C)[C@@H]3CC[C@](C)(C(=O)O)C[C@@]3(C(=O)O)CC[C@@H]21	> 100 µM	> 100 µM	> 100 µM	> 100 µM
CCOC(=O)[C@]1(C)CCC[C@@]2(C)[C@@H]3CC[C@@]4(C)C[C@]3(CC[C@@H]21)C(=O)[C@H]4NC(=O)[C@@H]1CCCN1	> 100 µM	> 100 µM	> 100 µM	> 100 µM
CCOC(=O)[C@]1(C)CCC[C@@]2(C)[C@@H]3CC[C@@]4(C)C[C@]3(CC[C@@H]21)[C@@H](O)[C@H]4NC(=S)Nc1cc(C(F)(F)F)cc(C(F)(F)F)c1	14.3 µM	20.6 µM	24.1 µM	45.8 µM
CCOC(=O)[C@]1(C)CCC[C@@]2(C)[C@@H]3CC[C@@]4(C)C[C@]3(CC[C@@H]21)C(=O)[C@H]4NC(=S)Nc1cccc2ccccc12	> 100 µM	> 100 µM	> 100 µM	> 100 µM
CCOC(=O)[C@]1(C)CCC[C@@]2(C)[C@@H]3CC[C@@]4(C)C[C@]3(CC[C@@H]21)[C@@H](O)[C@H]4NC(=O)[C@@H]1CCCN1	> 100 µM	> 100 µM	60.7 µM	69.5 µM
CCOC(=O)[C@]1(C)CCC[C@@]2(C)[C@@H]3CC[C@@]4(C)C[C@]3(CC[C@@H]21)[C@H](CNC(C)=O)[C@H]4OC(C)=O	> 100 µM	> 100 µM	> 100 µM	> 100 µM
CCOC(=O)[C@]1(C)CCC[C@@]2(C)[C@@H]3CC[C@@]4(C)C[C@]3(CC[C@@H]21)C(=O)[C@H]4NC(=S)Nc1cc(C(F)(F)F)cc(C(F)(F)F)c1	> 100 µM	> 100 µM	> 100 µM	> 100 µM
CCOC(=O)[C@]1(C)CCC[C@@]2(C)[C@@H]3CC[C@](C)(C#N)C[C@@]3(C(=O)O)CC[C@@H]21	> 100 µM	> 100 µM	> 100 µM	> 100 µM
